Experiment [1] deals with T1, Muscarinic acetylcholine receptor M3 (Rattus norvegicus, UniProt P08483). Description: Antagonist activity at rat muscarinic M3 receptor expressed in CHO cells by calcium mobilization assay. The class given is functional, cell-based. A general note: Calcium assays in cells follow changes in intracellular calcium, usually with a dye or a luminescent sensor.
In experiment [2] the target is T2, Muscarinic acetylcholine receptor M5 (Rattus norvegicus, UniProt P08911).
T2 sequence (P08911 whole entry): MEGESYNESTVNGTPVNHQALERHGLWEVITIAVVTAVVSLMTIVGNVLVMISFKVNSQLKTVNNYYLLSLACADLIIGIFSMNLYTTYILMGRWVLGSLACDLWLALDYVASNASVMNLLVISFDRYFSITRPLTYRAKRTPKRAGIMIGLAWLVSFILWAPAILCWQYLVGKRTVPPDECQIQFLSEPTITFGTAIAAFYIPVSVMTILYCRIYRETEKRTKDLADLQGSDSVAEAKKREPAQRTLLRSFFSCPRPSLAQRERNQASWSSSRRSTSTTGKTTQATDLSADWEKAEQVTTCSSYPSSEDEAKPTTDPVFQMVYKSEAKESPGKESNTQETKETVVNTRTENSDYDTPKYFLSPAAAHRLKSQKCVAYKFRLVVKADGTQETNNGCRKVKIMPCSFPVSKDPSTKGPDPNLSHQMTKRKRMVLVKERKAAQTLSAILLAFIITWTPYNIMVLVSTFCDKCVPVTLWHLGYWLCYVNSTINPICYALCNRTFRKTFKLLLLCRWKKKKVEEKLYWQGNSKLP
The experiment can be described thus: Antagonist activity at rat muscarinic M5 receptor expressed in CHO cells by calcium mobilization assay. The class given is functional, cell-based.

Experiment [3] concerns the target T3, Muscarinic acetylcholine receptor M1 (Rattus norvegicus, UniProt P08482).
T3 sequence (P08482 whole entry): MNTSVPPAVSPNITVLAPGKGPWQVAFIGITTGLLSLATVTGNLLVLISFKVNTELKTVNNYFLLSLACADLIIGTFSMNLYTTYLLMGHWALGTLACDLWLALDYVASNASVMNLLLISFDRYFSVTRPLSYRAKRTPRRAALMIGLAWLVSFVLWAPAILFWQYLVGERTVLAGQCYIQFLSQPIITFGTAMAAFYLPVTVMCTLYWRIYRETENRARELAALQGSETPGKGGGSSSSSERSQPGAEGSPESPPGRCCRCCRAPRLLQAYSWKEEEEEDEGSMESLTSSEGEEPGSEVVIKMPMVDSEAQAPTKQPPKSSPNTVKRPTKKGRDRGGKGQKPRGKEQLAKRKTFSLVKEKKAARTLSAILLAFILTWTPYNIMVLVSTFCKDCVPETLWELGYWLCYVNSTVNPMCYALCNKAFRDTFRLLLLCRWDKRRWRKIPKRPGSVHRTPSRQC
Description: Antagonist activity at rat muscarinic M1 receptor expressed in CHO cells by calcium mobilization assay. The format is functional, cell-based.

Experiment [4] has as its target T4, Muscarinic acetylcholine receptor M2 (Rattus norvegicus, UniProt P10980).
T4 sequence (P10980 whole entry): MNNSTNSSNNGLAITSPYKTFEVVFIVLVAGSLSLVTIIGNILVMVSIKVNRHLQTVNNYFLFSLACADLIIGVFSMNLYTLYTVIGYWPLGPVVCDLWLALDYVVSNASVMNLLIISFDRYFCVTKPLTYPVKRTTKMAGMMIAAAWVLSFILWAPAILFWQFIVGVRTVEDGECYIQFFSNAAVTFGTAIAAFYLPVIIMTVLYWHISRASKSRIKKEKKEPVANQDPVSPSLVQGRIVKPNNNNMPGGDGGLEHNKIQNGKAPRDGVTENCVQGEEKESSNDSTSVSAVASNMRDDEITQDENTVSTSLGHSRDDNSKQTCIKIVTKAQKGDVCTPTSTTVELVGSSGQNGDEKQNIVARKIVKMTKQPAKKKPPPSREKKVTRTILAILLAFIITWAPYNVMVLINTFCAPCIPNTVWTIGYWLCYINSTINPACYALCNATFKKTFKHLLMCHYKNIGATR
Description: Antagonist activity at rat muscarinic M2 receptor expressed in CHO cells by calcium mobilization assay. The format is functional, cell-based.

Experiment [5] addresses T5, Muscarinic acetylcholine receptor M4 (Rattus norvegicus, UniProt P08485).
T5 sequence (P08485 whole entry): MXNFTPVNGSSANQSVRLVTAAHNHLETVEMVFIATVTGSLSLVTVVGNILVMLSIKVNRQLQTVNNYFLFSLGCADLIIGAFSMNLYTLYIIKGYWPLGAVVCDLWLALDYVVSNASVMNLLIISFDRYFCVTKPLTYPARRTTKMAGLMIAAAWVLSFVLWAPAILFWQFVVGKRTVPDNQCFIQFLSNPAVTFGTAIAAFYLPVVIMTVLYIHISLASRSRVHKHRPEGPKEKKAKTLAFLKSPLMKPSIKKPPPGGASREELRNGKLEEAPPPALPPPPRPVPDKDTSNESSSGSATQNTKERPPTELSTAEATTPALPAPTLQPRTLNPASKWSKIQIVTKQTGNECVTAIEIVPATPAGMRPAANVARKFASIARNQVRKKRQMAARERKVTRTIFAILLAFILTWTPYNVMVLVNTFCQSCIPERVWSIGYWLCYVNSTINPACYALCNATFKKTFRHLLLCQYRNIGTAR
The experiment can be described thus: Antagonist activity at rat muscarinic M4 receptor expressed in CHO cells by calcium mobilization assay. The class given is functional, cell-based.

For experiment [6], the species on record is Rattus norvegicus. The experiment can be described thus: Selectivity for rat muscarinic M1 receptor over rat muscarinic M3 receptor by calcium mobilization assay.
The species entered for experiment [7] is Rattus norvegicus. The experiment can be described thus: Selectivity for rat muscarinic M1 receptor over rat muscarinic M5 receptor by calcium mobilization assay.
The species entered for experiment [8] is Rattus norvegicus. The experiment can be described thus: Selectivity for rat muscarinic M1 receptor over rat muscarinic M4 receptor by calcium mobilization assay.
The target of experiment [9] is T6, Muscarinic acetylcholine receptor M1 (Homo sapiens) (UniProt P11229).
T6 sequence (whole entry): T3 sequence (P08482 whole entry) with V5A, S254T, S309P, K320R, G337A, V413I
Description: Inhibition of human muscarinic M1 receptor.

For experiment [10], the target named is T1, Muscarinic acetylcholine receptor M3. Description: Displacement of [3H]NMS from rat muscarinic M3 receptor expressed in CHO cells. The class given is cell-based.
Experiment [11] concerns the target T5, Muscarinic acetylcholine receptor M4. The experiment can be described thus: Displacement of [3H]NMS from rat muscarinic M4 receptor expressed in CHO cells. The class given is cell-based. Background: Displacement assays read how much labelled ligand stays bound in the presence of the test substance.
The target of experiment [12] is T3, Muscarinic acetylcholine receptor M1. The experiment can be described thus: Displacement of [3H]NMS from rat muscarinic M1 receptor expressed in CHO cells. The format is cell-based. Summed up: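 Competition binding against the orthosteric radioligand [³H]-N-methylscopolamine on rat mAChR subtypes from CHO cell lines, with atropine as positive control. Ki values are averages of three independent experiments.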

For experiment [13], the target named is T2, Muscarinic acetylcholine receptor M5. The experiment can be described thus: Displacement of [3H]NMS from rat muscarinic M5 receptor expressed in CHO cells. The class given is cell-based.
Experiment [14] concerns the target T4, Muscarinic acetylcholine receptor M2. The experiment can be described thus: Displacement of [3H]NMS from rat muscarinic M2 receptor expressed in CHO cells. The class given is cell-based.

Molecules are shown by their SMILES. Numbering of substitutions follows the chain as printed. pIC50, pKi: −log10 of the molar value. Active and inactive are the calls of the source. The calls are words filed in the database; no cut-off is given here.

The values that follow come from ChEMBL document CHEMBL1143155, “Synthesis and SAR of selective muscarinic acetylcholine receptor subtype 1 (M1 mAChR) antagonists” (Bioorg Med Chem Lett, 2008).

T1 sequence (P08483 whole entry): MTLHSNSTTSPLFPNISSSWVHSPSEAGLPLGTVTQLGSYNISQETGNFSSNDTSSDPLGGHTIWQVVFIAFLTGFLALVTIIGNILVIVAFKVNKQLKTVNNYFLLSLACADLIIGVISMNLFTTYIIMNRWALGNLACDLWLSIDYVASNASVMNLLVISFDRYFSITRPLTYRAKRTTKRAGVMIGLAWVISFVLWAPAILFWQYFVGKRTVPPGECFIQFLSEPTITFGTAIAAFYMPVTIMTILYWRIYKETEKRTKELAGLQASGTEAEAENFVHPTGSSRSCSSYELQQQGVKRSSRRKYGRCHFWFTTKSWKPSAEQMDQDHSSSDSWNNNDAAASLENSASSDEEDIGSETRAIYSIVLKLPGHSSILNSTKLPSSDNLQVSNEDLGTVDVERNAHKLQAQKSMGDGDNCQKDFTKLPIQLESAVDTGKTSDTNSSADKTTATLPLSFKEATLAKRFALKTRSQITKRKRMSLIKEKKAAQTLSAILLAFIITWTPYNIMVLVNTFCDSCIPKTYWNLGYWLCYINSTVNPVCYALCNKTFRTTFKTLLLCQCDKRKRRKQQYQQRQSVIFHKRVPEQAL

By pIC50 is commonly meant the IC50 on a negative log10 scale, so that one unit is a factor of ten. Regarding `CCCC(=O)Nc1ccc(N2CCN(CC)CC2)c(Cl)c1`, the pIC50 in [1], in [2], in [3], in experiment [4] and in experiment [5] was less than 3.82 throughout.
As for `CCN1CCN(c2ccc(NC(=O)[C@H]3C[C@@H]3c3ccccc3)cc2Cl)CC1`, the pIC50 was 4.62 in experiment [1]; 4.89 in [2]; 5.94 in experiment [3]; 4.54 in experiment [4]; 4.70 in experiment [5].
In the case of `CCN1CCN(c2ccc(NC(=O)c3ccccc3)cc2Cl)CC1`, the pIC50 is less than 3.82 in [1]; less than 3.82 in experiment [2]; 5.30 in [3]; less than 3.82 in [4]; 4.18 in [5].
Regarding `CCN1CCN(c2ccc(NC(=O)C3CCCCC3)cc2Cl)CC1`, the pIC50 in [1] is less than 3.82; in experiment [2], less than 3.82; in [3], 5.34; in experiment [4] it was less than 3.82; in experiment [5] it was less than 3.82. Besides, the Ratio IC50 in experiment [6], in [7] and in experiment [8] was more than 32 in each case.
Consider `CN1CCN(CC(=O)N2c3ccccc3C(=O)Nc3cccnc32)CC1`, for which the Ratio IC50 in experiment [6], in experiment [7] and in experiment [8] was 20 in each case.
As to `CCN1CCN(c2ccc(NC(=O)CCc3ccccc3)cc2Cl)CC1`, the pIC50 in [1] was 4.15; in experiment [2], 5.12; in [3], 5.96; in [4] it was 4.28; in experiment [5], 4.74. Also, the Ratio IC50 was 63 in experiment [6], 6.9 in [7] and 16 in experiment [8].
Consider `CCN1CCN(c2ccc(NC(=O)COCc3ccccc3)cc2Cl)CC1`, for which the negative-log IC50 (pIC50) in experiment [1] was less than 3.82; in experiment [2], less than 3.82; in experiment [3], 4.73; in experiment [4], less than 3.82; in experiment [5], less than 3.82.
In the case of `CCCCOc1cccc(C(=O)Nc2ccc(N3CCN(CC)CC3)c(Cl)c2)c1`, the outcome in experiment [9] was Active. In addition, the pIC50 in [3] was 6.24; in [5], 5.29.
One may read the pKi as −log10 of the Ki, conventionally taken in molar units. With `CCN1CCN(c2ccc(NC(=O)CCC3CCCC3)cc2Cl)CC1`, the pKi in experiment [10] is 7.13; in experiment [11] it was 6.35; in experiment [12] it was 7.90; in experiment [13] it was 7.07; in [14], 6.47. The pIC50 in experiment [1] was 5.51; in [2] it was 5.96; in experiment [3], 6.36; in [4] it was 5.46; in experiment [5] it was less than 3.82. Moreover, the figures for the Ratio IC50 in experiment [6], in [7] and in experiment [8] were 7, 2.4 and more than 340, respectively.
In the case of `CCCCCC(=O)Nc1ccc(N2CCN(CC)CC2)c(Cl)c1`, the pIC50 in [1] was less than 3.82; in experiment [2], less than 3.82; in experiment [3], 6.31; in experiment [4], less than 3.82; in [5], 5.10. Further, the result in [9] was Active.
Turning to `CCN1CCN(c2ccc(NC(=O)Cc3ccc(F)cc3)cc2Cl)CC1`, the pIC50 in experiment [1] was less than 3.82; in [2] it was less than 3.82; in experiment [3], 5.25; in [4] it was less than 3.82; in experiment [5], less than 3.82. Further, the Ratio IC50 in experiment [6], in [7] and in [8] was more than 26 each time.
With `CCN1CCN(c2ccc(NC(=O)CC(C)(C)C)cc2Cl)CC1`, the pIC50 in experiment [1], in [2], in [3], in experiment [4] and in experiment [5] was less than 3.82 each time.
`CCN1CCN(c2ccc(NC(=O)COc3ccccc3)cc2Cl)CC1`: the negative-log IC50 (pIC50) was less than 3.82 in experiment [1]; less than 3.82 in [2]; 5.48 in [3]; less than 3.82 in experiment [4]; less than 3.82 in experiment [5]. Further, the Ratio IC50 in experiment [6], in [7] and in [8] was more than 45 throughout.
